From ChEMBL document CHEMBL1146754, “Estrogen receptor ligands. Part 4: The SAR of the syn-dihydrobenzoxathiin SERAMs” (Bioorg Med Chem Lett, 2004) come the findings set out here.

SMILES strings stand for the structures. A value given as a limit tells only on which side of the number the result lay.

Data set [1] is described as follows: Plasma clearance of the compound in female Sprague-Dawley rats. Format: ADME, organism-based. The following applies: female, Sprague-Dawley, rat, plasma. An outline of the steps:
(§1)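 Female Sprague–Dawley rats were dosed intravenously at 1 mpk (n = 2) and orally at 2 mpk (n = 3) for pharmacokinetic evaluation.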

The nature of data set [2]: Bioavailability in rat (Sprague-Dawley) (female). Format: ADME, organism-based. The following applies: female, Sprague-Dawley, in vivo. Put shortly: as §1
The target in data set [3] is T1, Estrogen receptor beta (Homo sapiens, UniProt Q92731). In words: Potency in cellular transactivation assay utilizing HEK293 cells stably co-transfected with human estrogen receptor beta and the alkaline phosphatase reporter gene. Format: functional, cell-based. For orientation: A reporter such as luciferase makes a cellular process visible.
For data set [4], the target named is T2, Estrogen receptor (Homo sapiens, UniProt P03372).
T2 sequence (P03372 whole entry): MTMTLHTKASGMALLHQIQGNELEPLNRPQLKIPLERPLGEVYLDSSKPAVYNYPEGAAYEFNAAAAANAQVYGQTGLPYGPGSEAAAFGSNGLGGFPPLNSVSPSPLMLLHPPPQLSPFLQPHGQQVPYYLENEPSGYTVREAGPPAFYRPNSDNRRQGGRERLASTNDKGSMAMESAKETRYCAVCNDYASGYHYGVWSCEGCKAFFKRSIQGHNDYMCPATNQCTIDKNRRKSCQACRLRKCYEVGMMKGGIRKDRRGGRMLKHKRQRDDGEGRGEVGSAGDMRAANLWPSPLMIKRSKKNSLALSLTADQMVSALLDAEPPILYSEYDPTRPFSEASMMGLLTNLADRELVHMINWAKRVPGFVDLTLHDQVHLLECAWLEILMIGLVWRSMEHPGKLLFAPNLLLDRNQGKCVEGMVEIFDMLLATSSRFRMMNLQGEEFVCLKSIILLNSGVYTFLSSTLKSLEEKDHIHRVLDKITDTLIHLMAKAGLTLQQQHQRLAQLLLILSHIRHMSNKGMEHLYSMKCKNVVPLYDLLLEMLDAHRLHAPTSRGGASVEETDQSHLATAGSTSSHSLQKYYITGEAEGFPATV
The experiment in a line: Potency in cellular transactivation assay utilizing HEK293 cells stably co-transfected with human estrogen receptor alpha and the alkaline phosphatase reporter gene. It is filed as functional, cell-based.

In data set [5] the target is T1, Estrogen receptor beta.
Data set [6] has as its target T2, Estrogen receptor.
Data set [7] is described as follows: Half life period in female Sprague-Dawley rats. To be noted: female, Sprague-Dawley, rat, in vivo. Format: ADME, organism-based. An outline of the steps:
as §1

Data set [8] addresses T3, Estrogen receptor (Rattus norvegicus) (UniProt P06211+Q62986). To be noted: at 1 mg/kg.
The target in data set [9] is T3, Estrogen receptor (Rattus norvegicus). The following applies: at 1 mg/kg. The source holds these as a separate data set.
Data set [10] has the same target. The following applies: at 1 mg/kg. The source holds these as a separate data set.
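For Antagonism in this document: Read-out is rat uterine weight, with subcutaneous dosing.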

T1 sequence (Q92731 whole entry): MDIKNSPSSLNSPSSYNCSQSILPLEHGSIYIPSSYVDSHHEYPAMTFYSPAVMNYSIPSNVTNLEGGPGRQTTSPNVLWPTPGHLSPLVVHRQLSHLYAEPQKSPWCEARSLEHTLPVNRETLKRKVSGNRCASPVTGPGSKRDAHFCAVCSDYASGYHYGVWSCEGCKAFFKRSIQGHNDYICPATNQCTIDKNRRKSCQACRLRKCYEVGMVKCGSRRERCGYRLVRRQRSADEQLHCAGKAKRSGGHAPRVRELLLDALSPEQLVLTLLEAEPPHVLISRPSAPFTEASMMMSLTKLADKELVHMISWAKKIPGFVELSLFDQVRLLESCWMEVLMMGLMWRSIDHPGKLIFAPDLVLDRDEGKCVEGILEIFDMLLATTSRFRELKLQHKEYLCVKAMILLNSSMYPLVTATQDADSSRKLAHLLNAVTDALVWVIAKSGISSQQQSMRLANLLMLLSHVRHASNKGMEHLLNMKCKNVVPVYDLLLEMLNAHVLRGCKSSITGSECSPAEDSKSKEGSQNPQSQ

As a reminder, the clearance is the volume of plasma or blood freed of the substance per unit of time. Lower therefore signals a low capacity for elimination. The term bioavailability denotes dose-corrected exposure relative to a reference, in per cent. Higher therefore signals much systemic uptake. As usually defined, the IC50 is the concentration at which inhibition is half-maximal. Higher therefore signals weaker potency in that assay. Broadly, the half-life is the time in which the quantity being followed falls by half. Low values mean rapid decline, high ones slow decline. `Oc1ccc([C@@H]2Sc3c(ccc(O)c3F)O[C@@H]2c2ccc(OCCN3CCCCC3)cc2)cc1` gave a clearance in data set [1] of 16 mL/min/kg. For the same compound, the bioavailability in [2] stood at 22%. Moreover, the IC50 in [3] worked out at 177 nM; in data set [4] it was 2.5 nM; in data set [5], 13.2 nM; in data set [6], 0.8 nM. The compound also showed a half-life in data set [7] of 2.4 h. The Antagonism in data set [8] was found to be 76%. Also, the Estrogenic effect in [9] is 7%.
Regarding `COc1ccc(C2Sc3cc(O)ccc3OC2c2ccc(OCCN3CCCCC3)cc2)cc1` (stereo not given), the IC50 in [3] is above 1000 nM; in [4], 274 nM; in data set [5], 792 nM; in [6], 41.1 nM.
For `Oc1cccc([C@H]2Sc3cc(O)ccc3O[C@H]2c2ccc(OCCN3CCOCC3)cc2)c1`, the IC50 was found to be 65.3 nM in [3], 4.7 nM in [4], 318 nM in [5] and 3.8 nM in data set [6]. In addition, the Antagonism in [8] is 54%. The Estrogenic effect in [9] was determined as 29%.
Consider `CN(C)CCOc1ccc([C@@H]2Oc3ccc(O)cc3S[C@@H]2c2cccc(O)c2)cc1`, for which the IC50 was 7.3 nM in data set [3], 2.3 nM in data set [4], 129 nM in data set [5] and 1.4 nM in data set [6]. Besides, the Antagonism in data set [8] came out at 34%. The Estrogenic effect in [9] was 69%.
As to `Cc1cc(O)cc2c1O[C@H](c1ccc(OCCN3CCCCC3)cc1)[C@H](c1ccc(O)cc1)S2`, the IC50 in data set [3] turned out to be 690 nM; in [4], 22.6 nM; in data set [5] it was 343 nM; in data set [6], 5.3 nM. Besides, the Antagonism in data set [8] was -4%. Besides, the Estrogenic effect in [9] stood at 12%.
With `Oc1ccc2c(c1)SC(c1ccc(F)cc1)C(c1ccc(OCCN3CCCCC3)cc1)O2` (stereo not given), the IC50 in data set [3] was determined as 1550 nM; in data set [4] it was 94 nM; in data set [5], 66.6 nM; in data set [6], 3.8 nM. The Antagonism in data set [8] worked out at 9.5%. The Estrogenic effect in data set [9] was 5%.
With `Cc1cc2c(cc1O)O[C@H](c1ccc(OCCN3CCCCC3)cc1)[C@H](c1ccc(O)cc1)S2`, the results for the IC50 in data set [5] and in data set [6] were 595 nM and 34.9 nM, respectively.
For `Cc1c(O)ccc2c1O[C@H](c1ccc(OCCN3CCCCC3)cc1)[C@H](c1ccc(O)cc1)S2`, the IC50 in data set [3] was determined as 68.3 nM; in data set [4], 9.3 nM; in data set [5], 54 nM; in [6], 1.2 nM. Moreover, the Antagonism in data set [8] came to 29%. Moreover, the Estrogenic effect in [9] was 27%.
Regarding `Oc1ccc([C@H]2Sc3cc(O)ccc3O[C@H]2c2ccc(OCCN3CCCCC3)cc2)cc1`, in data set [1], the clearance turned out to be 10 mL/min/kg. This compound also displayed a bioavailability in [2] of 62%. The half-life in data set [7] is 3.4 h. Further, in data set [10], the Estrogenic effect came to 9%.
`Oc1cccc([C@H]2Sc3cc(O)ccc3O[C@H]2c2ccc(OCCN3CCCC3)cc2)c1`: the IC50 in data set [3] was determined as 40.1 nM; in [4], 1.7 nM; in data set [5], 37 nM; in data set [6], 0.9 nM. The Antagonism in data set [8] amounted to 77%. Moreover, the Estrogenic effect in data set [9] stood at 22%.
As for `Oc1ccc([C@@H]2Sc3c(ccc(O)c3Cl)O[C@@H]2c2ccc(OCCN3CCCCC3)cc2)cc1`, the IC50 worked out at 64 nM in data set [3], 1 nM in data set [4], 14 nM in data set [5] and 2.4 nM in [6]. Further, in [8], the Antagonism came to 67%. For the same compound, the Estrogenic effect in data set [9] stood at 27%.
`Oc1ccc([C@@H]2Sc3cc(O)c(Cl)cc3O[C@@H]2c2ccc(OCCN3CCCCC3)cc2)cc1`: the IC50 in [3] stood at 2370 nM; in data set [4], 14.8 nM; in data set [5] it was 73 nM; in [6], 5.4 nM. Besides, the Antagonism in [8] came out at 36%. In addition, the Estrogenic effect in [9] is 38%.
On to `Oc1ccc2c(c1)S[C@@H](c1ccccc1O)[C@@H](c1ccc(OCCN3CCCCC3)cc1)O2`, for which the IC50 in data set [5] came out at 1.1 nM; in [6] it was 1.3 nM.
`Oc1ccc([C@@H]2Sc3c(F)cc(O)cc3O[C@@H]2c2ccc(OCCN3CCCCC3)cc2)cc1` returned a clearance in [1] of 41 mL/min/kg. In addition, in data set [2], the bioavailability was 4.4%. Also, the IC50 in [3] worked out at 516 nM; in data set [4], 6.1 nM; in data set [5], 13 nM; in data set [6], 0.5 nM. The same compound gave a half-life in [7] of 5.9 h. The Antagonism in [8] is 89%. The Estrogenic effect in [9] is -2%.
With `Oc1cccc(C2Sc3cc(O)ccc3OC2c2ccc(OCCN3CCCCC3)cc2)c1` (stereo not given), the IC50 came out at 245 nM in data set [3], 3.6 nM in data set [4], 250 nM in data set [5] and 3 nM in data set [6]. Besides, the Antagonism in [8] came to 90%. The Estrogenic effect in data set [9] came out at 16%.
Turning to `CCc1cc(O)cc2c1S[C@@H](c1ccc(O)cc1)[C@@H](c1ccc(OCCN3CCCCC3)cc1)O2`, the IC50 in data set [3] is 1460 nM; in data set [4], 342 nM; in [5], 185 nM; in data set [6] it was 53.3 nM.
The like results for `Oc1ccc([C@@H]2Sc3cc(Cl)c(O)cc3O[C@@H]2c2ccc(OCCN3CCCCC3)cc2)cc1` were, in that order, 3020 nM, 61 nM, 520 nM and 23.1 nM.
For the compound `Oc1ccc([C@@H]2Sc3cc(O)cc(Cl)c3O[C@@H]2c2ccc(OCCN3CCCCC3)cc2)cc1`, the IC50 was 1010 nM in [3], 25.4 nM in [4], 105 nM in data set [5] and 5.3 nM in data set [6].
Regarding `Oc1ccc([C@@H]2Sc3cc(O)c(F)cc3O[C@@H]2c2ccc(OCCN3CCCCC3)cc2)cc1`, the values for the IC50 in data set [5] and in [6] were 413 nM and 13.5 nM, respectively. The Antagonism in [8] is 53%. In addition, the Estrogenic effect in data set [9] is 13%.
With `Oc1cccc([C@H]2Sc3cc(O)ccc3O[C@H]2c2ccc(OCCNC3CCCCCC3)cc2)c1`, the IC50 in data set [3] came out at 67 nM; in data set [4] it was 3.5 nM; in data set [5], 103 nM; in [6], 1.2 nM. Besides, the Antagonism in data set [8] is 57%. For the same compound, in data set [9], the Estrogenic effect was 22%.
In the case of `CCc1c(O)ccc2c1O[C@H](c1ccc(OCCN3CCCCC3)cc1)[C@H](c1ccc(O)cc1)S2`, the IC50 in data set [5] turned out to be 25 nM; in data set [6] it was 4.7 nM.
Turning to `Cc1cc(O)cc2c1S[C@@H](c1ccc(O)cc1)[C@@H](c1ccc(OCCN3CCCCC3)cc1)O2`, in [1], the clearance was determined as 51 mL/min/kg. For the same compound, in data set [2], the bioavailability is 6%. The IC50 in [3] is 200 nM; in data set [4], 5.5 nM; in [5], 46.2 nM; in data set [6], 2 nM. The same compound had a half-life in data set [7] of 2.7 h.
Turning to `Oc1cccc([C@H]2Sc3cc(O)ccc3O[C@H]2c2ccc(OCCN3CCCCC3)cc2)c1`, the IC50 in data set [3] came out at 157 nM; in data set [4], 5.4 nM; in data set [5], 115 nM; in [6] it was 4.1 nM. In addition, the Antagonism in data set [8] is 78%. Further, the Estrogenic effect in data set [9] is 12%.
In data set [1], `Oc1ccc([C@@H]2Sc3ccc(O)cc3O[C@@H]2c2ccc(OCCN3CCCCC3)cc2)cc1` registered a clearance of 154 mL/min/kg. Besides, the bioavailability in [2] turned out to be 0%. Moreover, the IC50 in data set [3] is 239 nM; in [4] it was 5 nM; in data set [5] it was 44.4 nM; in data set [6], 1.8 nM. In [7], this compound had a half-life of 2.2 h. In data set [8], the Antagonism was 67%. In addition, in data set [9], the Estrogenic effect is 1%.
As for `Oc1ccc([C@@H]2Sc3cc(O)ccc3O[C@@H]2c2ccc(OCCN3CCCCC3)cc2)cc1` (stereo in doubt; 11), the Antagonism in [8] was determined as 77%. Further, the Estrogenic effect in [9] turned out to be 5%.
Turning to `Oc1ccc([C@@H]2Sc3c(O)cc(O)cc3O[C@@H]2c2ccc(OCCN3CCCCC3)cc2)cc1`, the IC50 was 788 nM in [5] and 25 nM in data set [6]. In addition, in [8], the Antagonism was 64%. In data set [9], the Estrogenic effect was 7%.
For the compound `CC1CCN(CCOc2ccc([C@@H]3Oc4ccc(O)cc4S[C@@H]3c3cccc(O)c3)cc2)CC1`, the concentration for half-maximal inhibition (IC50) is 132 nM in data set [3], 4 nM in data set [4], 109 nM in [5] and 0.8 nM in data set [6]. Also, in data set [8], the Antagonism is 59%. Also, in [9], the Estrogenic effect stood at 29%.
In the case of `Oc1ccc([C@@H]2Sc3c(Cl)cc(O)cc3O[C@@H]2c2ccc(OCCN3CCCCC3)cc2)cc1`, the IC50 stood at 121 nM in [3], 3.4 nM in data set [4], 8 nM in data set [5] and 0.51 nM in data set [6]. The Antagonism in data set [8] turned out to be 68%. Moreover, in data set [9], the Estrogenic effect was determined as 12%.
As to `Oc1ccc2c(c1)SC(c1ccccc1)C(c1ccc(OCCN3CCCCC3)cc1)O2` (stereo not given), the IC50 stood at 300 nM in data set [5] and 11.9 nM in [6].
